The RNAGym collection of RNA variant scans (doi:10.1126/science.aae0568)
Variants at the floor of the assay were thinned out.

B1: tRNA (parent)
chain: GUUCCGUUGGCGUAAUGGUAACGCGUCUCCCUCCUAAGGAGAAGACUGCGGGUUCGAGUCCCGUACGGAACG

Variants of: B1
Assay: yeast fitness relative to wild type (ratio to wild type); higher = fitter; tRNA-Arg(CCU), competitive growth, 37 C, YPD
Procedure, shortened: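 A pool of Saccharomyces cerevisiae strains, each with a tRNA-Arg(CCU) gene variant at the native genomic locus, was competed in YPD at 37°C for 24 hours across six parallel replicates. The variants had been chemically synthesised at a 3% per-site mutation rate over 69 sites, and gene amplicons before and after competition were read by 100-nucleotide paired-end sequencing. Darwinian fitness relative to wild type rested on changes in genotype frequencies. Genotypes required ≥ 100 starting reads, and estimates < 0.5 were set to 0.5.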

Variant	yeast fitness
GUUCCGUUGGCGUGAUGGUAACGCGUCUCCCUCCUAAGGAGAAGACUGCCGGUUCGAGUCCCGUAUGGAACG [A14G G50C C66U]	≤ 0.5
GUUCCGUUGGCGUGAUGGUAACGCGUCUCCCUCCUAAGGAGAAGACUGCGGGUUCAAGUCCCGUACCGAACG [A14G G56A G67C]	≤ 0.5
GUUCCGUUGGCGUGAUGGUAACGCGUCUCCCUCCUAACGAGAAGACUGCGGGUUCGGGUCCCGUACGGAGCG [A14G G38C A57G A70G]	≤ 0.5
GUUCCGUUGGCGUGAUGGUAACGCCUCUCCUUCCUAAGGAGAAGACUGCGGGUUCGAGUCCCGUACGGAACG [A14G G25C C31U]	0.692
GUUCCGUUGGCGUGAUGGUAACGCGUCUCCCUCCUAAGGAGAAGACUGCAGGUUCGAGUCCCGUACGGAACG [A14G G50A]	0.907
GUUCCGUUGGCGUGAUGGUAACGCGUCUCCCUCCUAAGGAAAAGACAGCGGGUUCGAGUCCCGUACGGAACG [A14G G41A U47A]	0.591
GUUCCGUUGGCGUGAUGGUAACGCGUCUCCCUCCUAAGGAGAAAACUGCGGGUUCGAGUCCCGUACCGAACG [A14G G44A G67C]	≤ 0.5
GUUCCGUUGGCGUGAUGGUAACGCGUCUCCCUCCUAAGGAGAAAAAUGCGGAUUCGAGUCCCGUAUGGAACG [A14G G44A C46A G52A C66U]	≤ 0.5
GUUCCGUUGGCGUGAUGGUAACGCGUCUCCCUCCUAACGAGAAGACUGCGGGUUCGAGUCCCGUCCGGAACG [A14G G38C A65C]	≤ 0.5
GUUCCGUUGGCGUGAUGGUAACGCGUCUCCCUCCUAAGCAGAAGACUGCGGGUUCGAGUCCCGUACGGAACG [A14G G39C]	0.678
GUUCCGUUGGCGUGAUGGUAACGCAUCUCACUCCUAAGGAGCAGACUGCGGGUUCGAGUCCCGUACGGAACG [A14G G25A C30A A42C]	≤ 0.5
GUUCCGUUGGCGUGAUGGUAACGCAUCUCCCUCCUAAGGAGAAGACUGCGGGUUCGAGUCCCGUACGGUACG [A14G G25A A69U]	0.77
GUUCCGUUGGCGUGAUGGUAACGCGUCUCCCUCCUAAGGAGAAGACUGCGGCUUCGAGUCCCGUACGGAUCG [A14G G52C A70U]	≤ 0.5
GUUCCGUUGGCGUGAUGGUAACGCAUCUCCCACCUAAGGAGAAGACUGCGGGUUCGAGUCCCGUACGGAACG [A14G G25A U32A]	0.56
GUUCCGUUGGCGUGAUGGUAACGCGUCUCCCUCCUAAGCAGAAGACUGCGGGUUAGAGUCCCGUGCGGAACG [A14G G39C C55A A65G]	≤ 0.5
GUUCCGUUGGCGUGAUGGUAACGCGUCUCCCUCCUAAGCAGAAGACCGCGGGUUCGAGUCCCGUACGGAACG [A14G G39C U47C]	≤ 0.5
GUUCCGUUGGCGUGAUGGUAACGCGUCUCCCUCCUAAGGAGAAGACUCCAGGUUCGAGUCCCGUACGGAACG [A14G G48C G50A]	0.546
GUUCCGUUGGCGUGAUGGUAACGCGUCUCCCUCCUAAGGAGAAAACUGCGGGUUCGUGUCCCGUACGGAACG [A14G G44A A57U]	0.576
GUUCCGUUGGCGUGAUGGUAACGCCUCUCCCUCCUAAGGAGAAGACUGCGCGUUCGAGUUCCGUACAGAACG [A14G G25C G51C C60U G67A]	≤ 0.5

Variant	yeast fitness
GUUCCGUUGGCGUGAUGGUAACGCGUCUCCCUCCUAAGGAGAAGACUCCGGGUUCGAGUCCUGUACGGAACG [A14G G48C C62U]	0.654
GUUCCGUUGGCGUGAUGGUAACGCGUCUCCCUCCUAAGGAGAAGACUACGGGUUCGAGUCCCGUACGGAACG [A14G G48A]	0.868
GUUCCGUUGGCGUGAUGGUAACGCGUCUCCCUCCUAAGGAGAACACUGCGGGUUCGAGUCCCGUACGGAACG [A14G G44C]	0.928
GUUCCGUUGGCGUGAUGGUAACGCGUCUCCCUCCUAAGGAGAAAACUGCGGGUUCGAGUCCCGUACGGAACG [A14G G44A]	0.894
GUUCCGUUGGCGUGAUGGUAACGCGUCUCCCUCCUAAGCAGAAGACUGCGGGUUCGAGUCCCGUACGGAUCG [A14G G39C A70U]	0.717
GUUCCGUUGGCGUGAUGGUAACGCGUCUCCCUCCUAAGGAGAAGACUGCGGGUUCGAAUCCCGUUCGGAACG [A14G G58A A65U]	0.782
GUUCCGUUGGCGUGAUGGUAACGCAUCUCCCUCCUAAGGAGAAGAGUGCGGGUUCGCGUCCCGUACGGAACG [A14G G25A C46G A57C]	≤ 0.5
GUUCCGUUGGCGUGAUGGUAACGCCUCUCCCUCCUAAGGAGAAGACUGCGGGUUCGAGUCCCGUACGGAACG [A14G G25C]	0.976
GUUCCGUUGGCGUGAUGGUAACGCGUCUCCCUCCUAAGGAGAAGACUACGGGUUCGAGUCCCGUACGAAACG [A14G G48A G68A]	≤ 0.5
GUUCCGUUGGCGUGAUGGUAACGCGUCUCCCUCCUAAGGAGAAGACUGCGGAUUCCAGUCCCGUGCGGAACG [A14G G52A G56C A65G]	≤ 0.5
GUUCCGUUGGCGUGAUGGUAACGCGUCUCCCUCCUAAGGAGAAGACUGCGGGUUCAAGUCCCGUACGGAACG [A14G G56A]	0.805
GUUCCGUUGGCGUGAUGGUAACGCAUCUCACUCCUAAGGAGAAGACUGCGGCUUCGAGUCCCGUACGGAACG [A14G G25A C30A G52C]	0.548
GUUCCGUUGGCGUGAUGGUAACGCGUCUCCCUCCUAAGGAAAAGACUGCGGGUUCGAGUCCCGUACGGAACG [A14G G41A]	0.981
GUUCCGUUGGCGUGAUGGUAACGCGUCUCCCUCCUAAGGAGAAGACUGCCGGUUCGAGUCCCGUACGGUACG [A14G G50C A69U]	≤ 0.5
GUUCCGUUGGCGUGAUGGUAACGCGUCUCCCUCCUAAGGAGAAGACUCCGGGUUCGAGUCCCGCACGGAACG [A14G G48C U64C]	0.715
GUUCCGUUGGCGUGAUGGUAACGCGUCUCCCUCCUAAGGAGAAGACUCCGGGUUCGAGUCCCGGACGGAACG [A14G G48C U64G]	0.503
GUUCCGUUGGCGUGAUGGUAACGCGUCUCCCUCCUAAGCAGAAGACUGCGGGUUCGAGUCCCGUACGAAUCG [A14G G39C G68A A70U]	≤ 0.5
GUUCCGUUGGCGUGAUGGUAACGCGUCUCCCUCCUAAAGAGAGGACUGCGGGUUCGAGUCCCGUACGGAACG [A14G G38A A43G]	≤ 0.5
GUUCCGUUGGCGUGAUGGUAACGCGUCUCCCUCCUAAGGAGAAGACUACGGGUUCGAGUCACGUACGUAACG [A14G G48A C61A G68U]	≤ 0.5
